Assay outcomes deposited in PubChem by Broad Institute.
FN deposit inh = inhibitors of fibronectin matrix deposition, primary screen, AH1F cells, Alexa488-fibronectin fluorescence, plate reader | AH1F fibroblasts, overnight | inhibition, % at 12.6 µM | actives 0.086% (n = 350,000) | AID 743247, 2014;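 active means mean inhibition across replicates of 30% or more, regardless of how many single replicates reach that level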;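 further: positive control wells lacked labelled fibronectin entirely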
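Assay system: AH1F fibroblasts assembling fluorescent fibronectin matrix; Amount: 10000 AH1F cells per well; Buffer or medium: DMEM, 2% serum; Probe or stimulus: Alexa488-fibronectin, 24 nM final in well; Doses: single compound dose, delivered by pin transfer; Incubation: 1 h adhesion, overnight exposure; Measured by: fluorescence 485/525 nm; Read-out: fibronectin deposition inhibition.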
XiGFP reactiv = activators of inactive X chromosome reactivation, primary screen, imaging, XiGFP fibroblasts, GFP high-content imaging, set 2. XiGFP mouse fibroblasts, % GFP-positive cells imaging, 3 d; cells co-treated with 5-aza-dC sensitizer; scaled so ellipticine positive control = 100%. activation, % at 7.58 µM. actives 0.055% (n = 360,000);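 active means mean normalized replicate activation at least 10% and every replicate at or above 10%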;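 further: 0% = median of on-plate neutral control wells and 100% = ellipticine 6 µM median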
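material = 68-5-11 XiGFP fibroblast line | medium = DMEM plus 5-aza-dC sensitizer | schedule = 3 days compound exposure | benchmarks = positive control ellipticine, 6 µM final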
SIRT5 inh = SIRT5 desuccinylase inhibitors, primary screen, biochemical, fluorescence imaging, single point, set 5 | Purified SirT5, succinyl-peptide AMC, trypsin-coupled fluorescence | NAD-dependent protein deacylase sirtuin-5, mitochondrial (Homo sapiens), Q9NXA8 | inhibition, % at 15 µM | actives 1.1% (n = 330,000); in the data active means inhibition above about 15%
FGF22 binding = binders of human FGF22 protein, primary screen, FGF22 synaptogenesis inhibitor project, biophysical, thermal shift, single point; recombinant FGF22 thermal shift, SYPRO orange fluorescence; percent of sucrose octasulfate shift, DMSO zero; activity (Tm shift, normalised), % at 9.99 µM; actives 1.5% (n = 340,000);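 active means mean Tm shift, scaled 0 neutral to 100 positive control, at about 1.3% or above, every replicate too, limit read from the data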
Target sequence (Q9HCT0 whole entry, looked up): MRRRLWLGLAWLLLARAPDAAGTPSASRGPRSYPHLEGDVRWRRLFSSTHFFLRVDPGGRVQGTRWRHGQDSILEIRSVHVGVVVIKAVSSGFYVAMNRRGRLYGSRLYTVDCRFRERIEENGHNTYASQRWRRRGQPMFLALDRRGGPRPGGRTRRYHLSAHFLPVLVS
DENV2 CPE rescue = inhibitors of DENV2 cytopathic effect, primary screen, cell-based, plate reader, single concentration; DENV2-infected cells, cytopathic effect rescue; CPE inhibition, % at 9.99 µM; actives 1.7% (n = 350,000); in the data active means CPE inhibition above about 20%, passing the limit was not always enough; tested in BHK-21 cells;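 further: 0% = median of neutral control wells and 100% = median of positive control wells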
ARNT-TACC3 inh = disruptors of ARNT/TACC3 protein interaction, primary screen, biochemical, AlphaScreen, single concentration | Transforming acidic coiled-coil-containing protein 3 (Homo sapiens), Q9Y6A5 | AlphaScreen His-ARNT PAS-B/GST-TACC3 binding, luminescence; TACC3 fragment carries E629A point mutation | inhibition, % at 9.99 µM | actives 0.66% (n = 390,000);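 active means mean inhibition of replicates at least 50% and at least half of replicates each reaching 50%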;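 further: 0% = complete ARNT plus TACC3 wells and 100% = ARNT alone without TACC3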
* = called active by the depositor; ? = inconclusive; . = no result given. Compounds with a hit are over-represented: about 3.8% of the library has one in this group of screens.

SMILES	FN deposit inh	XiGFP reactiv	SIRT5 inh	FGF22 binding	DENV2 CPE rescue	ARNT-TACC3 inh
CO[C@H]1CN(C)C(=O)c2ccc(NS(=O)(=O)c3cccc(F)c3)cc2OC[C@@H](C)N(Cc2cc(F)ccc2F)C[C@H]1C	-2	0	.	0	49*	1
COc1ccc(NC(=O)Nc2cccc3c2O[C@@H](CN(C)C(=O)Nc2ccc(C(F)(F)F)cc2)[C@@H](C)CN([C@H](C)CO)C3=O)cc1	.	0	.	0	-14	1
CSc1ccc(/C=C/C(=O)OCC(=O)N2CCN(S(=O)(=O)c3ccc(C)cc3C)CC2)cc1	3	0	-1	0	25*	.
COc1ccccc1C(=O)N1C[C@@H]2[C@H](c3ccccc31)[C@H](CO)N2Cc1ccc(F)cc1	.	0	.	0	4	10
COc1ccc(Cl)cc1N1C(=O)CC(N2CCN(S(=O)(=O)c3ccccc3F)CC2)C1=O (stereo not given)	4	0	-1	0	37*	1
COCC(=O)N1CC(=O)N2[C@@H](CO)[C@@H](c3ccc(Br)cc3)[C@@H]2C1	.	0	-4	1	29*	.
C[C@@H]1CCCCO[C@H](CN(C)Cc2ccncc2)[C@@H](C)CN([C@@H](C)CO)C(=O)c2cc(NS(C)(=O)=O)ccc2O1	.	0	-2	0	8	-11
CCc1cc(=O)oc2cc(OCC(=O)NC3CC(C)(C)NC(C)(C)C3)ccc12	-1	0	-2	0	36*	0
CC(C)C[C@H](NC(=O)c1nc[nH]c1C(=O)NCC(=O)OCc1ccccc1)C(=O)OC(C)(C)C	-3	0	21*	0	-2	-1
C[C@@H](NC(=O)C[C@@H]1CC[C@@H](NC(=O)Cc2ccccn2)[C@H](CO)O1)c1ccccc1	-1	0	3	0	0	-11
NC(=O)c1ncn([C@@H]2O[C@H](C(=O)N[C@H](Cc3c[nH]c4ccccc34)C(=O)N3CCN(C(=O)C4CC4)CC3)[C@@H](O)[C@H]2O)n1	10	0	0	0	-1	.
COC(=O)Cc1[nH]n(-c2nc3ccccc3s2)c(=O)c1C(C)=Nc1ccc(C)cc1	0	0	0	2.5*	2	4
Cc1cccc(C)c1-n1cccc1/C=C1/C(=N)N2C(=NC1=O)SN=C2S(C)(=O)=O	0	0	6	44*	2	1
CN1/C(=C/c2cccc[n+]2CCO)Sc2ccccc21	8	0	1	0	?	0
C=CCNC(=O)CC1C(=O)NCCN1Cc1ccc(-c2ccccc2)cc1 (stereo not given)	-1	0	4	43*	6	.
O=C(Nc1ccc(F)cc1)N1CC(=O)N2[C@@H](CO)[C@H](c3ccc(C#CC4CC4)cc3)[C@@H]2C1	.	0	2	.	0	.
CC(=O)NC(c1cccc(F)c1)c1nc(-c2ccc(N(C)C)cc2)cs1 (stereo not given)	4	0	2	0	26*	.
COC(=O)c1cc(S(=O)(=O)NCc2ccc(Br)cc2)c[nH]1	-10	0	22*	0	2	-4
CO[C@H]1CN(C)C(=O)c2ccc(NC(C)=O)cc2OC[C@H](C)N(CCC(F)(F)F)C[C@H]1C	-3	0	1	0	14	-6
COCC(=O)N1CC2(C1)CN(Cc1ccccc1F)[C@H](CO)c1[nH]c3cc(OC)ccc3c12	-1	0	0	0	0	.
CN(C)c1ccc(/C=N/NC(=O)c2nnn(-c3nonc3N)c2CN(C)c2ccccc2)cc1	6	0	17*	0	7	-3
COc1ccc(NC(=O)Nc2ccc3c(c2)C(=O)N([C@@H](C)CO)C[C@H](C)[C@@H](CN(C)S(=O)(=O)c2ccccc2)OCCCC[C@@H](C)O3)cc1	-8	0	8	0	8	-6
Cc1ccc(S(=O)(=O)c2nc(-c3ccco3)oc2NCC2CCCO2)cc1 (stereo not given)	-10	0	.	.	.	-8
